According to ChEMBL document CHEMBL2424622, “Development of amino-pyrimidine inhibitors of c-Jun N-terminal kinase (JNK): kinase profiling guided optimization of a 1,2,3-benzotriazole lead” (Bioorg Med Chem Lett, 2013):

Tests used:
[1] = biological target: Receptor tyrosine-protein kinase erbB-4 (Homo sapiens) (UniProt Q15303); assay: Competitive binding affinity to ERBB4 (unknown origin) at 10 uM in presence of ATP relative to control
How it was run: (§1)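 In vitro ATP-site competition binding assay, part of profiling against a diverse panel of 128 kinases. Each compound was tested at a single concentration of 10 µM. Kinome selectivity was summarized as S15 selectivity scores.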

[2] = biological target: Leukocyte tyrosine kinase receptor (Homo sapiens) (UniProt P29376); assay: Competitive binding affinity to LTK (unknown origin) at 10 uM in presence of ATP relative to control; how it was run: as §1
Leukocyte tyrosine kinase receptor (Homo sapiens), sequence (P29376 whole entry): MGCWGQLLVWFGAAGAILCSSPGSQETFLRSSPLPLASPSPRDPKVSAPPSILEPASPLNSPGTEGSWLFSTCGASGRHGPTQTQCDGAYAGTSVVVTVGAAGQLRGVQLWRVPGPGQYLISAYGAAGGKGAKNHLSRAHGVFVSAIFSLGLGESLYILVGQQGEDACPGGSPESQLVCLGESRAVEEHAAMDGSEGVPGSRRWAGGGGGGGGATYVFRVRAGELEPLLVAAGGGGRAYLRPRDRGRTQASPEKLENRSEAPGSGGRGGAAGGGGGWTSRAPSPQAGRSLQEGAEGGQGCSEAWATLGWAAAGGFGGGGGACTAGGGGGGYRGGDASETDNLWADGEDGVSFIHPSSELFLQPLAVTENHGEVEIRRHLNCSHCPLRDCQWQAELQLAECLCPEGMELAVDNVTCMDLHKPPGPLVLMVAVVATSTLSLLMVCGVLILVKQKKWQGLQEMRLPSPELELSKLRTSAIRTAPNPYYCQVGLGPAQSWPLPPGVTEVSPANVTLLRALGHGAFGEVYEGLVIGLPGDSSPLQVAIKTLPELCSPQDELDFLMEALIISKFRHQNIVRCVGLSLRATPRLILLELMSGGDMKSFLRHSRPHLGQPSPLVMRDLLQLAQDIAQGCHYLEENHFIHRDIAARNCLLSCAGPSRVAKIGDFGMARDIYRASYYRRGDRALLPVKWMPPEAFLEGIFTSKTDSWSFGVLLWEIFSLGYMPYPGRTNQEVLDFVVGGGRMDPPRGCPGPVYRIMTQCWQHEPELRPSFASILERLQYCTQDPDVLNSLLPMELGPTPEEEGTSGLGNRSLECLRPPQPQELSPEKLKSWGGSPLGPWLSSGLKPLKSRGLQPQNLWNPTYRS

[3] = biological target: T1, Tyrosine-protein kinase TXK (Homo sapiens) (UniProt P42681); assay: Competitive binding affinity to TXK (unknown origin) at 10 uM in presence of ATP relative to control
T1 sequence (whole entry): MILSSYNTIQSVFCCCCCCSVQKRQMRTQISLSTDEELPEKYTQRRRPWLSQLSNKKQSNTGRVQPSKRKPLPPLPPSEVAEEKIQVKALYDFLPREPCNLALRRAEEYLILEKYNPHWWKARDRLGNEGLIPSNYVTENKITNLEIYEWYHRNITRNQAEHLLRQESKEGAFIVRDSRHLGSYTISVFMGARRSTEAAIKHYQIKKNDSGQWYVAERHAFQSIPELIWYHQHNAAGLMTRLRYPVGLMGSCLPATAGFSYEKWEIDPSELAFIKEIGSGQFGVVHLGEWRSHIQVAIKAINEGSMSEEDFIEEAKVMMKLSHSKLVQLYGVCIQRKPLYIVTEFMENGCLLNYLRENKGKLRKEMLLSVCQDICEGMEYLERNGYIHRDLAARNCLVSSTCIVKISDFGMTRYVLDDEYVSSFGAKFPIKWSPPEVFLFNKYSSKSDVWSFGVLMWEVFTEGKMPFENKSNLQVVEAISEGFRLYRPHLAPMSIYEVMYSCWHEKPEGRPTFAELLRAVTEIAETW
How it was run: (§2)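 In vitro ATP-site competition binding assay across a diverse panel of 128 kinases, with compound tested at a single concentration. Kinase selectivity scores (S15) were calculated from the panel profiles.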

[4] = biological target: Tyrosine-protein kinase CSK (Homo sapiens) (UniProt P41240); assay: Competitive binding affinity to CSK (unknown origin) at 10 uM in presence of ATP relative to control
[5] = biological target: LIM domain kinase 1 (Homo sapiens, UniProt P53667); assay: Competitive binding affinity to LIMK1 (unknown origin) at 10 uM in presence of ATP relative to control; how it was run: as §1
LIM domain kinase 1, sequence (P53667 whole entry, looked up, the tested form may be a part): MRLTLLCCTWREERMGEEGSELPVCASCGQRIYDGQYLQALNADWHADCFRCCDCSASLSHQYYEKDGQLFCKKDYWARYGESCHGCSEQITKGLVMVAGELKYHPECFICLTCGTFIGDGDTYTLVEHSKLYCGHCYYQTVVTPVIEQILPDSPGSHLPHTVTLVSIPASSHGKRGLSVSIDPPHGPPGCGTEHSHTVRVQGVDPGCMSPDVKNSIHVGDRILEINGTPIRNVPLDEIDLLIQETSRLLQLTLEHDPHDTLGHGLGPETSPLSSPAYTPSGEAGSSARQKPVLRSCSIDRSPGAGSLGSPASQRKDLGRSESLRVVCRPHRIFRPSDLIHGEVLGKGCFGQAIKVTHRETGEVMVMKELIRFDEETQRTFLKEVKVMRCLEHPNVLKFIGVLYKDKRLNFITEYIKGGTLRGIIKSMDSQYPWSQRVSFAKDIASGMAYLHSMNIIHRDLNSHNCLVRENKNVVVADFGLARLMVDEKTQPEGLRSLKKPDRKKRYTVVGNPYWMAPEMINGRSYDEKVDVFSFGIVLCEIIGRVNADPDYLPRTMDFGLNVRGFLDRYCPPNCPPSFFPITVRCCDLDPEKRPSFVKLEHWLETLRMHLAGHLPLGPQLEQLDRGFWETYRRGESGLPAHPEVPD

[6] = biological target: 5'-AMP-activated protein kinase catalytic subunit alpha-1 (Homo sapiens) (UniProt Q13131); assay: Competitive binding affinity to AMPKalpha1 (unknown origin) at 10 uM in presence of ATP relative to control
[7] = biological target: T2, Ephrin type-A receptor 8 (Homo sapiens) (UniProt P29322); assay: Competitive binding affinity to EPHA8 (unknown origin) at 10 uM in presence of ATP relative to control; how it was run: as §1
T2 sequence (whole entry): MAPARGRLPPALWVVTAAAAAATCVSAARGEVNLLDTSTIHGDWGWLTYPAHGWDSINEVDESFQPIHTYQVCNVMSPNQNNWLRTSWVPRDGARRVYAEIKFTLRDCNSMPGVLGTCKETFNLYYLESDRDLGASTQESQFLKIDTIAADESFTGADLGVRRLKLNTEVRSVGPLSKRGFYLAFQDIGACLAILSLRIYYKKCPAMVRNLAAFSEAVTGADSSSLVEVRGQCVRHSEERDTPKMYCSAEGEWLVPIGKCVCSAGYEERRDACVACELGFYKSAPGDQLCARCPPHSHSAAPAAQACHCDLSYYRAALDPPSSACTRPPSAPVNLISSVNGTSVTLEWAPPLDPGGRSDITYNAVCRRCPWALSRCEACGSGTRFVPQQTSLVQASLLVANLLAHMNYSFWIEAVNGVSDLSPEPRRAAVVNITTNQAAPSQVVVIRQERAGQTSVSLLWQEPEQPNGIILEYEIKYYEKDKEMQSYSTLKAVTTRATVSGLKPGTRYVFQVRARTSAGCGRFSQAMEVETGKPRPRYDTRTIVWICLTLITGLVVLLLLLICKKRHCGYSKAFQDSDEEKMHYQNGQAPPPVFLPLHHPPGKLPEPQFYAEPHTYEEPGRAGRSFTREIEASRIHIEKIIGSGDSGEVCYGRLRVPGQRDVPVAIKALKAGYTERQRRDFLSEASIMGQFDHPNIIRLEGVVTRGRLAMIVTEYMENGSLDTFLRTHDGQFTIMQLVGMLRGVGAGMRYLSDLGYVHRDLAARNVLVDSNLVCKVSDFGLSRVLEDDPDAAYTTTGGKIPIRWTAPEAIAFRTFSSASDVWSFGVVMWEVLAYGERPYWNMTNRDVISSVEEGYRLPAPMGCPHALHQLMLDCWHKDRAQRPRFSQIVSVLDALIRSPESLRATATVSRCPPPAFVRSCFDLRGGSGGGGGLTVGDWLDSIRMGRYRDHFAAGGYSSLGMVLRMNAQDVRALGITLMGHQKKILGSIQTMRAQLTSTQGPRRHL

[8] = biological target: Tyrosine-protein kinase Yes (Homo sapiens) (UniProt P07947); assay: Competitive binding affinity to YES (unknown origin) at 10 uM in presence of ATP relative to control; how it was run: as §2
[9] = biological target: Calcium/calmodulin-dependent protein kinase type II subunit delta (Homo sapiens) (UniProt Q13557); assay: Competitive binding affinity to CAMK2D (unknown origin) at 10 uM in presence of ATP relative to control
[10] = biological target: Protein-tyrosine kinase 6 (Homo sapiens) (UniProt Q13882); assay: Competitive binding affinity to PTK6 (unknown origin) at 10 uM in presence of ATP relative to control; how it was run: as §2
[11] = biological target: Death-associated protein kinase 3 (Homo sapiens, UniProt O43293); assay: Competitive binding affinity to DAPK3 (unknown origin) at 10 uM in presence of ATP relative to control
How it was run: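 In vitro ATP-site competition binding assay across a diverse panel of 128 kinases, with each compound tested at a single concentration. Kinase binding is expressed relative to control.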

[12] = biological target: Calcium/calmodulin-dependent protein kinase kinase 1 (Homo sapiens) (UniProt Q8N5S9); assay: Competitive binding affinity to CAMKK1 (unknown origin) at 10 uM in presence of ATP relative to control
Calcium/calmodulin-dependent protein kinase kinase 1 (Homo sapiens), sequence (Q8N5S9 whole entry, looked up): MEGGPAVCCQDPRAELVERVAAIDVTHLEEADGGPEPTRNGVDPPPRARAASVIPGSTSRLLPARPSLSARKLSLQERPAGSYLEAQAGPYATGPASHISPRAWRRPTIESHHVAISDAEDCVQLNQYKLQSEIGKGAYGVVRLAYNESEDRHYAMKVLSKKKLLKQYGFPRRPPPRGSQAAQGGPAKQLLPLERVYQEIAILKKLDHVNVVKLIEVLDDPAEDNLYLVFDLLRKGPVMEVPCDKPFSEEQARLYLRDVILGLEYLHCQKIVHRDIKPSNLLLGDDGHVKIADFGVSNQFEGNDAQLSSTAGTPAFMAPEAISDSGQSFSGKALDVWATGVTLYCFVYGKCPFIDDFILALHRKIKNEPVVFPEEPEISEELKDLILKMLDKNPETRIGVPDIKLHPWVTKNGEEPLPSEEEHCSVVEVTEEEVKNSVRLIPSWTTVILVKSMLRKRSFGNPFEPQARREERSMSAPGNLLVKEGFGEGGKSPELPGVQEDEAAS

[13] = biological target: Dual specificity protein kinase CLK4 (Homo sapiens) (UniProt Q9HAZ1); assay: Competitive binding affinity to CLK4 (unknown origin) at 10 uM in presence of ATP relative to control
[14] = biological target: Calcium/calmodulin-dependent protein kinase kinase 2 (Homo sapiens) (UniProt Q96RR4); assay: Competitive binding affinity to CAMKK2 (unknown origin) at 10 uM in presence of ATP relative to control
[15] = biological target: RAF proto-oncogene serine/threonine-protein kinase (Homo sapiens) (UniProt P04049); assay: Competitive binding affinity to RAF1 (unknown origin) at 10 uM in presence of ATP relative to control; how it was run: as §2
RAF proto-oncogene serine/threonine-protein kinase (Homo sapiens), sequence (P04049 whole entry): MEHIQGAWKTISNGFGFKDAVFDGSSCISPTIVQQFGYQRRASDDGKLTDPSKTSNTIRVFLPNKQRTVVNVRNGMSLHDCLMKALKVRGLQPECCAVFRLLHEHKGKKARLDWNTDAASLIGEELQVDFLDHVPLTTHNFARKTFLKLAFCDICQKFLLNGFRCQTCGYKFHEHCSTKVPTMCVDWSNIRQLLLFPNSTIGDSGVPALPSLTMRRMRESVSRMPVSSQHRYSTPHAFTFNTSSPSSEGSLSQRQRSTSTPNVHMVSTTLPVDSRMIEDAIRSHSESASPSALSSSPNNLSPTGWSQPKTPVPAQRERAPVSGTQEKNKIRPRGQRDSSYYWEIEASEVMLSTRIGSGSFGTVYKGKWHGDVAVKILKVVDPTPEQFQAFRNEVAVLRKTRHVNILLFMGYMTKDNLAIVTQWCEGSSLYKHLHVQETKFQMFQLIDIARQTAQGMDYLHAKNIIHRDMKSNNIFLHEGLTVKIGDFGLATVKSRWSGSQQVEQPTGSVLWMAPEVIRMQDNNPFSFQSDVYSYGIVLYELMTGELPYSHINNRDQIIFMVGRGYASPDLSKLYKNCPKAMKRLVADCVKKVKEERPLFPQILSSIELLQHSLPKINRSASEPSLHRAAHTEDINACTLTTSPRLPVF

[16] = biological target: Platelet-derived growth factor receptor alpha (Homo sapiens) (UniProt P16234); assay: Competitive binding affinity to PDGFRA (unknown origin) at 10 uM in presence of ATP relative to control; how it was run: as §2
Platelet-derived growth factor receptor alpha (Homo sapiens), sequence (P16234 whole entry): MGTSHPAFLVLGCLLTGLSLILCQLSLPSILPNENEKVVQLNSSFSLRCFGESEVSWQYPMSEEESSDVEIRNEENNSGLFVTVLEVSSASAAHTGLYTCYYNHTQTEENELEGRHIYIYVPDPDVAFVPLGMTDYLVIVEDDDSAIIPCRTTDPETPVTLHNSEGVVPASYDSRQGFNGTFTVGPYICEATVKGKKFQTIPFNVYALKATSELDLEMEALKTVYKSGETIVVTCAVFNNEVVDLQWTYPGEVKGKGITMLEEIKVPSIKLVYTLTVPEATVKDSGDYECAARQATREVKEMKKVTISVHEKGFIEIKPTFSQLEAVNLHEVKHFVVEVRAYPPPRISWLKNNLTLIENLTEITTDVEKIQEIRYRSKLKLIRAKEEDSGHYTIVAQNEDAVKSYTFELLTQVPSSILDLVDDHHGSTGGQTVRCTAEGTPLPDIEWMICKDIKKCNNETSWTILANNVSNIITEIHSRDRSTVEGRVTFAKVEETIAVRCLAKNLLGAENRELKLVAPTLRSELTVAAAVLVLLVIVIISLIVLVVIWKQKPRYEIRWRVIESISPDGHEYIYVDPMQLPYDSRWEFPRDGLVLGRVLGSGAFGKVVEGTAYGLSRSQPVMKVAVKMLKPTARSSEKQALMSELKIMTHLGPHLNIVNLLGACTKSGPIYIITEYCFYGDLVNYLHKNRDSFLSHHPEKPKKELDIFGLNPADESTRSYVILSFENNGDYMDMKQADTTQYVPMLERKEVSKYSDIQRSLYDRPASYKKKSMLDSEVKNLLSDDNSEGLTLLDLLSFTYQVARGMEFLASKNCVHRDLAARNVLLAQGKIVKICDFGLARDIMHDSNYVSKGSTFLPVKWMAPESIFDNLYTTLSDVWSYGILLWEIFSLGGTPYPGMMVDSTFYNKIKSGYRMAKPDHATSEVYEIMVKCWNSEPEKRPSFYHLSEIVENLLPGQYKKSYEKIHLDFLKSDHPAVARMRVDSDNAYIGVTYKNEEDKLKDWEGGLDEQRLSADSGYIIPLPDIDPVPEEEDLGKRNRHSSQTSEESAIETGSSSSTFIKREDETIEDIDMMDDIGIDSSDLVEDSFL

Receptor tyrosine-protein kinase erbB-4 (Homo sapiens), sequence (Q15303 whole entry): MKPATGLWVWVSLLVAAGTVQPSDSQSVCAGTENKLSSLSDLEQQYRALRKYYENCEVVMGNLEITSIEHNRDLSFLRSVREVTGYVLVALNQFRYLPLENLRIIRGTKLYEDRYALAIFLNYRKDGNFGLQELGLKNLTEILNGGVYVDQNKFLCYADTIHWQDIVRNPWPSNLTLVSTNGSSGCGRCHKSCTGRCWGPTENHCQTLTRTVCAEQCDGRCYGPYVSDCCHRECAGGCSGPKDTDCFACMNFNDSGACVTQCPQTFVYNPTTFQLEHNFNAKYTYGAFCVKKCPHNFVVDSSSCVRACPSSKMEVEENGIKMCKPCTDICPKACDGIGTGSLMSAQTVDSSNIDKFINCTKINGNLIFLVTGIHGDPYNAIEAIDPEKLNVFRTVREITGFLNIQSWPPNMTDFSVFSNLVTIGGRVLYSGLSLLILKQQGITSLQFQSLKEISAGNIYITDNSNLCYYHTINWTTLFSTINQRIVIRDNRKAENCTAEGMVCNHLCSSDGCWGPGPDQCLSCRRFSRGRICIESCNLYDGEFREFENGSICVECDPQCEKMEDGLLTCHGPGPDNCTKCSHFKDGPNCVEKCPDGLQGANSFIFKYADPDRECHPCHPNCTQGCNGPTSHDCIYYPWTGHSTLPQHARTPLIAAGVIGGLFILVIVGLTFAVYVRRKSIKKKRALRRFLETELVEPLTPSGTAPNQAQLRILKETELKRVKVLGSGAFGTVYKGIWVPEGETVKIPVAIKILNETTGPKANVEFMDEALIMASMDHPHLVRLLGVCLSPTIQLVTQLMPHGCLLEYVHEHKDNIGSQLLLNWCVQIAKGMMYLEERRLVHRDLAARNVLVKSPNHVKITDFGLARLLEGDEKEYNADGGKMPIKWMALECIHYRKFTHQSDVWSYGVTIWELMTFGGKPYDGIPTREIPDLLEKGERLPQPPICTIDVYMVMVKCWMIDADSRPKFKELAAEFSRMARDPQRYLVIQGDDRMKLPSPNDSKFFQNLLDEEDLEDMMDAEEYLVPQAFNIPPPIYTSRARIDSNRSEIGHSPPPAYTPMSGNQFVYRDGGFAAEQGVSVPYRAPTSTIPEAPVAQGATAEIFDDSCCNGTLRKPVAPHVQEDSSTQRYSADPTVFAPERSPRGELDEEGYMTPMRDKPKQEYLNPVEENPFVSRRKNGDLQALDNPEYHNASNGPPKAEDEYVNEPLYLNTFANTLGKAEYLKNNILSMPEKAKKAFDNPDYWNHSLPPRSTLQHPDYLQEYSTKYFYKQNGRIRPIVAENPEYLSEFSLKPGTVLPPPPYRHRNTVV

Structure (SMILES)	inhibition [1] [%]	inhibition [2] [%]	inhibition [3] [%]	inhibition [4] [%]	inhibition [5] [%]	inhibition [6] [%]	inhibition [7] [%]	inhibition [8] [%]	inhibition [9] [%]	inhibition [10] [%]	inhibition [11] [%]	inhibition [12] [%]	inhibition [13] [%]	inhibition [14] [%]	inhibition [15] [%]	inhibition [16] [%]
O[C@H]1CC[C@H](Nc2nccc(-n3nnc4ccccc43)n2)CC1	< 50	< 50	< 50	< 50	87	< 50	< 50	< 50	74	< 50	93	< 50	98	72	< 50	< 50
CS(=O)(=O)CCCOc1cccc2c1ccn2-c1ccnc(N[C@H]2CC[C@H](C(=O)N3CCC(O)CC3)CC2)n1					> 85						> 85					
O[C@H]1CC[C@H](Nc2nccc(-n3ncc4ccccc43)n2)CC1	< 50	< 50	< 50	< 50	88	< 50	< 50	< 50	93	< 50	< 50	< 50	99	65	< 50	72
O[C@H]1CC[C@H](Nc2nccc(-c3n[nH]c4ccccc34)n2)CC1	< 50	100	< 50	< 50	96	92	< 50	78	91	78	96	85	100	84	< 50	98
O[C@H]1CC[C@H](Nc2nccc(-n3ccc4ccccc43)n2)CC1	< 50	< 50	< 50	< 50	77	< 50	< 50	< 50	85	< 50	< 50	< 50	95	< 50	< 50	< 50
O=C([C@H]1CC[C@H](Nc2nccc(-n3nnc4ccccc43)n2)CC1)N1CCOCC1	< 50	< 50	< 50	< 50	78	< 50	< 50	< 50	< 50	< 50	64	< 50	94	75	< 50	< 50
N[C@H]1CC[C@H](Nc2nccc(-n3nnc4ccccc43)n2)CC1	< 50	< 50	< 50	< 50	< 50	86	< 50	< 50	83	< 50	95	< 50	100	86	< 50	< 50
